The results in this text go back to ChEMBL document CHEMBL1141198, “Design and synthesis of tri-ring P3 benzamide-containing aminonitriles as potent, selective, orally effective inhibitors of cathepsin K” (J Med Chem, 2005).

The target in one series is Cathepsin B (Homo sapiens, UniProt P07858). Kind of series: Inhibitory constant against human cathepsin B using Boc-Leu-Lys-Arg-AMC substrate. To be noted: read-out: Ki app.
The target in the next series is Procathepsin L (Homo sapiens, UniProt P07711). As to the kind of experiment: Inhibitory constant against human cathepsin L using Z-Phe-Arg-AMC substrate. The settings on record: read-out: Ki app. The essentials: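 Recombinant human cathepsin L at 500 pM in 50 mM MES pH 5.5, 2.5 mM DTT, 2.5 mM EDTA, 10% DMSO. Enzyme preincubated with inhibitor (8 concentrations) 30 min at 21–24 °C. Reaction started with 10 μM Z-Phe-Arg-AMC; AMC fluorescence (ex 355/em 460 nm) over first ~5 min. Ki(app) fitted with Morrison tight-binding model.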

In the next series the target is Cathepsin S (Homo sapiens, UniProt P25774). As to the kind of experiment: Inhibitory constant against human cathepsin S using Z-Val-Val-Arg-AMC substrate. The settings on record: read-out: Ki app. The essentials: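 Recombinant human cathepsin S at 500 pM in 50 mM MES pH 6.5, 2.5 mM β-mercaptoethanol, 2.5 mM EDTA, 100 mM NaCl, 0.001% BSA, 10% DMSO. 30 min enzyme–inhibitor preincubation at 21–24 °C, 8 inhibitor concentrations. Started with 60 μM Z-Val-Val-Arg-AMC; initial rates by AMC fluorescence (ex 355/em 460). Ki(app) by Morrison tight-binding fit.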

The test system of a further series is Osteoclast. As to the kind of experiment: In vitro bone resorption in isolated rabbit osteoclasts. The format is functional, cell-based. The settings on record: Oryctolagus cuniculus. The essentials:
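Bovine bone degraded by isolated rabbit osteoclasts; collagen degradation read by ELISA. 8-point dose–response curves; IC50 derived.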

The subject of series [1] is Rattus norvegicus. As to the kind of experiment: Mean residence time in rat administered with 0.5 mg/kg, iv. The format is functional, organism-based. Also noted: dose 0.5 mg/kg. Summed up:
(§1)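 Rats, three per study, cassette iv dosing of up to four compounds. Formulation DMSO (<20%), PEG 400 (<20%) and water at 0.5 mg/mL per compound, given at 1 mL/kg for 0.5 mg/kg per compound.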

Series [2] deals with Rattus norvegicus. Kind of series: Terminal half-life in rat administered with 0.5 mg/kg, iv. Also on record: dose 0.5 mg/kg. The format is functional, organism-based. Summed up: as §1
Series [3] in a line: Maximum concentration in rat administered with 0.5 mg/kg, iv. The format is ADME, organism-based. Also noted: dose 0.5 mg/kg, route intravenous. To be noted: in vivo.
Series [4] deals with Cathepsin K (Homo sapiens) (UniProt P43235). Kind of series: Inhibitory constant against human cathepsin K using Z-Phe-Arg-AMC substrate. The settings on record: read-out: Ki app.
Series [5] in a line: Plasma clearance in rat administered with 0.5 mg/kg, iv. The format is ADME, organism-based. Also on record: dose 0.5 mg/kg, route intravenous. The essentials: as §1
The nature of series [6]: Volume of distribution in rat administered with 0.5 mg/kg, iv. The format is ADME, organism-based. Also noted: dose 0.5 mg/kg, route intravenous. To be noted: in vivo, read-out: Vss. The essentials:
as §1

The structures appear in SMILES notation.

Sequence of Procathepsin L (P07711 whole entry): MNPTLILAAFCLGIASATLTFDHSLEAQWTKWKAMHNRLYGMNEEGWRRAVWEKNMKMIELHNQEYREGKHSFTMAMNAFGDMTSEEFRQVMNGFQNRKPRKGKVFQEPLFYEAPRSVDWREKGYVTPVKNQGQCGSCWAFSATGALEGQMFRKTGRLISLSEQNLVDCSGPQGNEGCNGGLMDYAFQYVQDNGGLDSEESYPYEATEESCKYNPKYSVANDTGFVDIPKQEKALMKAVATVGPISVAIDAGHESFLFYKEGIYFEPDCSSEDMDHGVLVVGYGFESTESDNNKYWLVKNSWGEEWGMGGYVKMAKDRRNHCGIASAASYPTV
Sequence of Cathepsin S (P25774 whole entry): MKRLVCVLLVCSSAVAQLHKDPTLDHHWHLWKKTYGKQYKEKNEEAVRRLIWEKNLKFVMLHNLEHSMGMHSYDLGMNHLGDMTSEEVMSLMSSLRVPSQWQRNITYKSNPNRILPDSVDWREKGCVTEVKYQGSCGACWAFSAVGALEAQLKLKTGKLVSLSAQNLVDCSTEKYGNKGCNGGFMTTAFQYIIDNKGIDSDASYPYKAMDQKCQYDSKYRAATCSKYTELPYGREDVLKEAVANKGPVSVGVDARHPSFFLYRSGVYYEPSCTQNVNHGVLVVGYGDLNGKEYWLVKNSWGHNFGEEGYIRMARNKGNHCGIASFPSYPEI

By IC50 is commonly meant the concentration that gives 50% inhibition. Read a low IC50 as greater potency. Usually Cmax stands for the peak of the concentration-time curve. As to `N#CCNC(=O)C1(NC(=O)c2ccc(-c3csc(N4CCN(C5CCOCC5)CC4)n3)cc2)CCCCC1`, the Ki on Cathepsin B is 840 nM; at Procathepsin L, more than 150000 nM; on Cathepsin S, 17000 nM; in series [4], 0.47 nM. The IC50 with Osteoclast turned out to be 8 nM. This compound also came in with an MRT in the series on Rattus norvegicus [1] of 0.983 h. The T1/2 with Rattus norvegicus [2] turned out to be 1.07 h. Further, in series [3], the Cmax is 490 nM.
One may read the clearance as the rate of elimination divided by the concentration. A higher clearance goes with efficient removal. As for `N#CCNC(=O)C1(NC(=O)c2ccc(-c3ccc(S(=O)(=O)N4CCNCC4)cc3)cc2)CCCCC1`, the Ki is 380 nM at Cathepsin B, 430 nM on Procathepsin L, 9100 nM on Cathepsin S and less than 0.25 nM in series [4]. Also, in the series on Osteoclast, 20 nM corresponded to half-maximal inhibition (IC50). In [5], the clearance was 82 mL/min/kg. Moreover, the Vd in series [6] was 3.29 L/kg. In the series with Rattus norvegicus [1], the MRT came to 0.667 h. In the series with Rattus norvegicus [2], this compound yielded a T1/2 of 1.3 h. For the same compound, the highest level in series [3] (Cmax) was 1000 nM.
In the case of `CN1CCC(Oc2ccc(-c3ccc(C(=O)NC4(C(=O)NCC#N)CCCCC4)cc3)cc2)CC1`, the Ki was 530 nM on Cathepsin B, 5600 nM on Procathepsin L, 12000 nM on Cathepsin S and less than 0.25 nM in series [4]. The compound also gave an IC50 with Osteoclast of 20 nM. Also, in [5], the clearance stood at 97 mL/min/kg. Further, the Vd in series [6] was 11.1 L/kg. In addition, the MRT in the series with Rattus norvegicus [1] came out at 1.9 h. In addition, the T1/2 in the series on Rattus norvegicus [2] was 1.9 h. This compound had a Cmax in [3] of 320 nM.
In the case of `CN1CCC(c2nc(-c3ccc(C(=O)NC4(C(=O)NCC#N)CCCCC4)cc3)cs2)CC1`, the Ki at Cathepsin B was found to be 1400 nM; on Procathepsin L it was 15000 nM; on Cathepsin S, 20000 nM; in series [4], 1.6 nM. Further, 61 nM corresponded to half-maximal inhibition in the series on Osteoclast (IC50). In addition, the MRT with Rattus norvegicus [1] is 0.233 h. In addition, in the series with Rattus norvegicus [2], the T1/2 came to 0.717 h. Further, the Cmax in [3] came to 1430 nM.
Take `CC(C)(C)N1CCN(c2ccc(-c3ccc(C(=O)NC4(C(=O)NCC#N)CCCCC4)cc3)cc2)CC1`: the Ki on Cathepsin B is 510 nM; at Procathepsin L it was 11000 nM; at Cathepsin S, 7900 nM; in [4], less than 0.25 nM. In the series on Osteoclast, this compound yielded a 50% inhibitory concentration (IC50) of 13 nM. Moreover, the clearance in series [5] came to 67 mL/min/kg. Besides, the Vd in series [6] was determined as 11.2 L/kg. Besides, the MRT in the series on Rattus norvegicus [1] came to 2.87 h. Further, the T1/2 with Rattus norvegicus [2] is 2.4 h.
On to `CN(C)C1CCN(c2nc(-c3ccc(C(=O)NC4(C(=O)NCC#N)CCCCC4)cc3)cs2)C1` (configuration not stated), for which the Ki at Cathepsin B worked out at 1700 nM; at Procathepsin L it was 12000 nM; at Cathepsin S, 26000 nM; in [4] it was 0.79 nM. In the series on Osteoclast, this compound returned an IC50 of 110 nM. This compound also returned an MRT in the series with Rattus norvegicus [1] of 0.683 h. This compound also registered a T1/2 with Rattus norvegicus [2] of 0.633 h. The highest level in series [3] (Cmax) was 300 nM.
As to `COCCN1CCC(Oc2ccc(-c3ccc(C(=O)NC4(C(=O)NCC#N)CCCCC4)cc3)cc2)CC1`, the Ki is 540 nM on Cathepsin B, 1200 nM at Procathepsin L, 6200 nM at Cathepsin S and less than 0.25 nM in series [4]. The same compound yielded an IC50 with Osteoclast of 21 nM. Also, in series [5], the clearance was determined as 43 mL/min/kg. Also, in [6], the Vd amounted to 3.27 L/kg. For the same compound, in the series with Rattus norvegicus [1], the MRT turned out to be 1.95 h. The same compound showed a T1/2 in the series with Rattus norvegicus [2] of 2.02 h. Besides, the Cmax in [3] worked out at 370 nM.
As for `CN1CCC(C)(c2nc(-c3ccc(C(=O)NC4(C(=O)NCC#N)CCCCC4)cc3)cs2)CC1`, the Ki at Cathepsin B amounted to 1100 nM; on Procathepsin L, 7600 nM; on Cathepsin S, 30000 nM; in series [4], 0.95 nM. Also, the IC50 in the series on Osteoclast stood at 46 nM. This compound had an MRT in the series with Rattus norvegicus [1] of 2.33 h. The T1/2 in the series on Rattus norvegicus [2] is 2.28 h. Further, the Cmax in series [3] came out at 440 nM.
`CC(C)N(C)C1CCN(c2nc(-c3ccc(C(=O)NC4(C(=O)NCC#N)CCCCC4)cc3)cs2)CC1`: the Ki at Cathepsin B was 1400 nM; on Procathepsin L, 15000 nM; on Cathepsin S, 3200 nM; in series [4], 1.6 nM. For the same compound, the IC50 in the series with Osteoclast amounted to 11 nM. This compound showed an MRT in the series with Rattus norvegicus [1] of 2.02 h. The compound further yielded a T1/2 in the series with Rattus norvegicus [2] of 1.92 h. In series [3], this compound registered a peak concentration (Cmax) of 430 nM.
`CN1CCN(N(C)c2nc(-c3ccc(C(=O)NC4(C(=O)NCC#N)CCCCC4)cc3)cs2)CC1`: the Ki came out at 890 nM at Cathepsin B, 8900 nM on Procathepsin L, 21000 nM at Cathepsin S and 0.25 nM in series [4]. 11 nM corresponded to half-maximal inhibition in the series with Osteoclast (IC50). Moreover, the MRT with Rattus norvegicus [1] amounted to 1.03 h. Moreover, the T1/2 with Rattus norvegicus [2] was 1.53 h. Further, the concentration in series [3] peaked (Cmax) at 470 nM.
